Molecules are shown by their SMILES.

This note sets out measurements from ChEMBL document CHEMBL4011654, “Mitochondria-Targeted Lupane Triterpenoid Derivatives and Their Selective Apoptosis-Inducing Anticancer Mechanisms” (J Med Chem, 2017).

In test [1] the test system is ECa-109 cell line. As to the kind of experiment: Cytotoxicity against human ECA109 cells assessed as cell growth inhibition after 48 hrs by MTT assay. In kind it is functional, cell-based. The conditions noted are these: ECa-109, 48 h. In a few lines:
(§1)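 Adherent cells seeded at 5000/well, left 16−24 h, then exposed 48 h at 37 °C, 5% CO2 in RPMI with 10% FBS. Medium refreshed, MTT added for 4 h at 37 °C, medium removed, formazan dissolved in DMSO, OD570 read. IC50 taken as concentration inhibiting growth by 50%; triplicate.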

Test [2] relates to K562. As to the kind of experiment: Cytotoxicity against human K562 cells assessed as cell growth inhibition after 48 hrs by MTT assay. In kind it is functional, cell-based. The conditions noted are these: K562, 48 h. The procedure, abridged: (§2)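 Suspension cells seeded at 5000/well (HL-60 in IMDM, K562 in RPMI, both with 10% FBS) and treated. MTT then added for 4 h at 37 °C; plates centrifuged at 3000 rpm for 30 min, medium removed, DMSO added, OD570 read. IC50 taken as concentration giving 50% growth inhibition; triplicate.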

The subject of test [3] is HepG2. Briefly: Cytotoxicity against human HepG2 cells assessed as cell growth inhibition after 48 hrs by MTT assay. Format: functional, cell-based. The conditions noted are these: HepG2, 48 h. The procedure, abridged:
as §1

Test [4] relates to A549. Briefly: Cytotoxicity against human A549 cells assessed as cell growth inhibition after 48 hrs by MTT assay. Format: functional, cell-based. The following applies: A549, 48 h. The procedure, abridged:
as §1

The test system of test [5] is L02. As to the kind of experiment: Cytotoxicity against human HL-7702 cells assessed as cell growth inhibition after 48 hrs by MTT assay. The conditions noted are these: L02, 48 h. Format: cell-based. In a few lines: as §1
Test [6] has as its system HL-60. Briefly: Cytotoxicity against human HL60 cells assessed as cell growth inhibition after 48 hrs by MTT assay. In kind it is functional, cell-based. The conditions noted are these: HL-60, 48 h. In a few lines: as §2

`C=C(C)[C@@H]1CC[C@]2(C(=O)OC)CC[C@]3(C)[C@H](CC[C@@H]4[C@@]5(C)CC[C@H](OC(=O)CCCC[P+](c6ccccc6)(c6ccccc6)c6ccccc6)C(C)(C)[C@@H]5CC[C@]43C)[C@@H]12`: the IC50 is 4.75 µM in test [1]; 3.58 µM in test [2]; 4.35 µM in test [3]; 4.99 µM in test [4]; 6.3 µM in test [5]; 3.11 µM in test [6].

For `C=C(C)[C@@H]1CC[C@]2(C(=O)OCC)CC[C@]3(C)[C@H](CC[C@@H]4[C@@]5(C)CC[C@H](OC(=O)CCCC[P+](c6ccccc6)(c6ccccc6)c6ccccc6)C(C)(C)[C@@H]5CC[C@]43C)[C@@H]12`, the IC50 stood at 6.04 µM in test [1]; 4.03 µM in test [2]; 4.54 µM in test [3]; 4.79 µM in test [4]; 7.85 µM in test [5]; 2.75 µM in test [6].

Take `C=C(C)[C@@H]1CC[C@]2(CO)CC[C@]3(C)[C@H](CC[C@@H]4[C@@]5(C)CC[C@H](O)C(C)(C)[C@@H]5CC[C@]43C)[C@@H]12` [BETULIN]: the half-inhibitory concentration (IC50) in test [1] was determined as 26.6 µM; in test [2], 12.9 µM; in test [3] it was 10.7 µM; in test [4] it was 18.2 µM; in test [5], 26.8 µM; in test [6] it was 30.9 µM.

As to `C=C(C)[C@@H]1CC[C@]2(C(=O)O)CC[C@]3(C)[C@H](CC[C@@H]4[C@@]5(C)CC[C@H](O)C(C)(C)[C@@H]5CC[C@]43C)[C@@H]12` [BETULINIC ACID], the IC50 is 28.1 µM in test [1]; 22 µM in test [2]; 25.3 µM in test [3]; 17.1 µM in test [4]; 35.1 µM in test [5]; 18.5 µM in test [6].
